This note sets out measurements from ChEMBL document CHEMBL2057201, “New CD1d agonists: synthesis and biological activity of 6″-triazole-substituted α-galactosyl ceramides” (Bioorg Med Chem Lett, 2012).

In experiment [1] the test system is Mus musculus. Kind of experiment: Immunomodulatory activity in ip dosed C57BL/6 mouse assessed as stimulation of IL4 production after 2 hrs. The experiment is classed as functional, organism-based. The essentials: (§1)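 C57BL/6 mice received the glycolipids by intraperitoneal injection. Cytokines were measured in serum: IL-4 at 2 h and IFN-γ at 24 h after injection.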

For experiment [2], the system named is Mus musculus. Put plainly: Immunomodulatory activity in ip dosed C57BL/6 mouse assessed as stimulation of IL4 production after 2 hrs.
In experiment [3] the test system is Mus musculus. Kind of experiment: Immunomodulatory activity in ip dosed C57BL/6 mouse assessed as stimulation of IFNgamma production after 24 hrs.
The test system of a further experiment is iNKT. Put plainly: Immunomodulatory activity in mouse iNKT DN3A4-1.2 cells assessed as stimulation of IL2 production after 24 hrs by ELISA. In general terms: In an ELISA, binding on a coated surface is turned into a signal by an enzyme label.
In experiment [4] the test system is Mus musculus. Kind of experiment: Immunomodulatory activity in ip dosed C57BL/6 mouse assessed as stimulation of IFNgamma production after 24 hrs. Type of experiment: functional, organism-based. Summed up: as §1

Calls of active or inactive are those of the source. The calls are words filed in the database; no cut-off is given here.

Turning to `CCCCCCCCCCCCCCCCCCCCCCCCCC(=O)N[C@@H](CO[C@H]1O[C@H](Cn2cc(COCCOCCOCCOCCOCCOCCOCCOCCOC)nn2)[C@H](O)[C@H](O)[C@H]1O)[C@H](O)[C@H](O)CCCCCCCCCCCCCC`, the outcome in the experiment on Mus musculus [1], with Mus musculus [2], in the experiment with Mus musculus [3], with iNKT and with Mus musculus [4] was Active.

Consider `CCCCCCCCCCCCCCCCCCCCCCCCCC(=O)N[C@@H](CO[C@H]1O[C@H](Cn2cc(CCCCCCCC)nn2)[C@H](O)[C@H](O)[C@H]1O)[C@H](O)[C@H](O)CCCCCCCCCCCCCC`, for which the outcome with Mus musculus [1], in the experiment on Mus musculus [2], in the experiment with Mus musculus [3], with iNKT and in the experiment on Mus musculus [4] was Active.

Regarding `CCCCCCCCCCCCCCCCCCCCCCCCCC(=O)N[C@@H](CO[C@H]1O[C@H](Cn2nnc3ccccc32)[C@H](O)[C@H](O)[C@H]1O)[C@H](O)[C@H](O)CCCCCCCCCCCCCC`, the outcome in the experiment on iNKT was Active.

On to `CCCCCCCCCCCCCCCCCCCCCCCCCC(=O)N[C@@H](CO[C@H]1O[C@H](CN=[N+]=[N-])[C@H](O)[C@H](O)[C@H]1O)[C@H](O)[C@H](O)CCCCCCCCCCCCCC`, for which the outcome with Mus musculus [3], in the experiment on iNKT and in the experiment with Mus musculus [4] was Active.

Take `CCCCCCCCCCCCCCCCCCCCCCCCCC(=O)N[C@@H](CO[C@H]1O[C@H](Cn2cc(CCCCCCCCCCCC)nn2)[C@H](O)[C@H](O)[C@H]1O)[C@H](O)[C@H](O)CCCCCCCCCCCCCC`: the outcome in the experiment with Mus musculus [1], with Mus musculus [2], in the experiment on Mus musculus [3] and with Mus musculus [4] was Active.

`CCCCCCCCCCCCCCCCCCCCCCCCCC(=O)N[C@@H](CO[C@H]1O[C@H](Cn2nncc2-c2ccccc2)[C@H](O)[C@H](O)[C@H]1O)[C@H](O)[C@H](O)CCCCCCCCCCCCCC`: the outcome with Mus musculus [1], with Mus musculus [2] and in the experiment on iNKT was Active.

As for `CCCCCCCCCCCCCCCCCCCCCCCCCC(=O)N[C@@H](CO[C@H]1O[C@H](Cn2cc(-c3ccccc3)nn2)[C@H](O)[C@H](O)[C@H]1O)[C@H](O)[C@H](O)CCCCCCCCCCCCCC`, the result in the experiment on iNKT was Active.

As for `CCCCCCCCCCCCCCCCCCCCCCCCCC(=O)N[C@@H](CO[C@H]1O[C@H](Cn2nnc(-c3ccccc3)c2-c2ccccc2)[C@H](O)[C@H](O)[C@H]1O)[C@H](O)[C@H](O)CCCCCCCCCCCCCC`, the outcome in the experiment on iNKT was Active.
